The source made the active and inactive calls. The calls are words filed in the database; no cut-off is given here.
Legend:
[1] = target: T1, 3-hydroxy-3-methylglutaryl-coenzyme A reductase (Sus scrofa, UniProt Q1W675); test: (§1) Inhibition of pig liver microsomal HMG-CoA reductase by colorimetric method
T1 sequence (Q1W675 whole entry): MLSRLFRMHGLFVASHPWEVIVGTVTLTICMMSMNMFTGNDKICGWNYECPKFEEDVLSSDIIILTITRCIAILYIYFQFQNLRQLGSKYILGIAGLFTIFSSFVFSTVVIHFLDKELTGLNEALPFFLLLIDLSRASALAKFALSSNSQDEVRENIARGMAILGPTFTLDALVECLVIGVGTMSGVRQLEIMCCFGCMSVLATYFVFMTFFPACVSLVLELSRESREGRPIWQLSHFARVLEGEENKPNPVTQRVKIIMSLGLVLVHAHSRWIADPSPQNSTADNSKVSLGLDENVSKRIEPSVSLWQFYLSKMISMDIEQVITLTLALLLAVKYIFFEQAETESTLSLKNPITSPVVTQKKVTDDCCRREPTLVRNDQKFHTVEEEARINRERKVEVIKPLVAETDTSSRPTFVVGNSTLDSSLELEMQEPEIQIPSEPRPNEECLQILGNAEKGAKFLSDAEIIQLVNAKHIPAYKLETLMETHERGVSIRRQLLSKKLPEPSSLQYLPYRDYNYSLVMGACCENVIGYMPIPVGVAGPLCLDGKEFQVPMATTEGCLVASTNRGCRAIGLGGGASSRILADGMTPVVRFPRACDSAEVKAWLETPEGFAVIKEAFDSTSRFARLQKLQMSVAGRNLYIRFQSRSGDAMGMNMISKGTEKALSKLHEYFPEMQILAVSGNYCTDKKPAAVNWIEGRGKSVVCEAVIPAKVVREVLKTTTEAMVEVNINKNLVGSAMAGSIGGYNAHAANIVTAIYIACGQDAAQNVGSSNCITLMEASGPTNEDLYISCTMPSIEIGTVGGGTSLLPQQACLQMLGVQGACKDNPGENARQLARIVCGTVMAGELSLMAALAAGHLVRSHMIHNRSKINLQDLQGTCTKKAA
How it was run: (§2)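 Pig liver microsomal HMG-CoA reductase; compounds tested at several concentrations, each in triplicate; control uses phosphate buffer instead of compound, blank uses buffer instead of enzyme. Absorbance read at 405 nm; % inhibition from blank-corrected OD of test versus control; IC50 fitted from the inhibition-concentration series.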

[2] = target: T2, 3-hydroxy-3-methylglutaryl-coenzyme A reductase (Sus scrofa) (UniProt Q1W675); test: as §1; how it was run: as §2
T2 sequence (whole entry): T1 sequence (Q1W675 whole entry)

[3] = Inhibition of rat small intestinal mucosal alpha-glucosidase using p-nitrophenyl-alpha-D-glucopyranoside as substrate after 40 mins by colorimetric method
How it was run: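 Rat small intestinal mucosal α-glucosidase; several compound concentrations, each run three times in parallel; phosphate-buffer control replaces compound, blank replaces enzyme. Absorbance at 405 nm; % inhibition = blank-corrected OD of test versus control; IC50 derived from the concentration gradient.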

[4] = Inhibition of rat small intestinal mucosal alpha-glucosidase using p-nitrophenyl-alpha-D-glucopyranoside as substrate by HPLC method
How it was run: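 Rat intestinal α-glucosidase; after incubation the product 4-nitrophenol is quantified at once by HPLC (gradient from 20% acetonitrile in water with 0.1‰ TFA to 100% acetonitrile over 10 min). Each concentration run 3 times in parallel; % inhibition from peak areas versus control minus control blank; IC50 from the concentration series.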

Mus musculus [5] = test: Antiobesity activity in C57BL/6J DIO mouse assessed as reduction in LEE index at 3 mg/kg administered daily via oral gavage for 5 weeks; type: functional, organism-based
How it was run: (§3)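 Male C57BL/6J mice on high-fat diet, n = 8 per group, grouped by blood glucose and body weight. Daily oral gavage at 0.3, 1.0 or 3.0 mg/kg in soybean vehicle for 5 weeks. Vehicle groups were on normal diet and on high-fat diet.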

Mus musculus [6] = test: Antiobesity activity in C57BL/6J DIO mouse assessed as reduction in weight gain at 3 mg/kg administered daily via oral gavage for 5 weeks relative to vehicle-treated control; type: functional; how it was run: as §3
Mus musculus [7] = test: Antiobesity activity in C57BL/6J DIO mouse assessed as reduction in cumulative food intake at 3 mg/kg administered daily via oral gavage for 5 weeks; type: functional, organism-based; how it was run: as §3

Row | SMILES | IC50 [1] | inhibition [2] | IC50 [3] | IC50 [4] | Activity (Mus musculus [5]) | Activity (Mus musculus [6]) | Activity (Mus musculus [7])
1 | CC(C)=CCC/C(C)=C/CCC1=C[C@H](c2ccc([N+](=O)[O-])cc2)OC1=O | 7.43 µM | Dose-dependent effect | 5.11 µM |  |  |  | 
2 | COCOc1ccccc1[C@H]1C=C(CC/C=C(\C)CCC=C(C)C)C(=O)O1 | 8.9 µM | Dose-dependent effect | 19.3 µM |  |  |  | 
3 | CC(C)=CCC/C(C)=C/CCC1=C[C@H](c2ccccc2[N+](=O)[O-])OC1=O | 18.9 µM | Dose-dependent effect | 0.26 µM |  |  |  | 
4 | CCc1ccc([C@H]2C=C(CC/C=C(\C)CCC=C(C)C)C(=O)O2)cc1 | 14.2 µM | Dose-dependent effect | 0.17 µM | 0.16 µM |  |  | 
5 | CC(C)c1c(C(=O)Nc2ccccc2)c(-c2ccccc2)c(-c2ccc(F)cc2)n1CC[C@@H](O)C[C@@H](O)CC(=O)O [ATORVASTATIN] | 0.93 µM |  |  |  |  |  | 
6 | C[C@H]1O[C@H](O[C@H]2[C@H](O)[C@@H](O)[C@@H](O[C@H]3[C@H](O)[C@@H](O)C(O)O[C@@H]3CO)O[C@@H]2CO)[C@H](O)[C@@H](O)[C@@H]1N[C@H]1C=C(CO)[C@@H](O)[C@H](O)[C@H]1O (stereo partly drawn) [ACARBOSE] |  |  | 1.26 µM |  | inactive | inactive | inactive
7 | CC(C)=CCC/C(C)=C/CCC1=C[C@H](c2ccc3ccccc3c2)OC1=O | 49.8 µM | Dose-dependent effect | 5.98 µM |  |  |  | 
8 | CC(C)=CCC/C(C)=C/CCC1=C[C@H](c2ccccc2)OC1=O | 16.5 µM | Dose-dependent effect | 1.24 µM |  |  |  | 
9 | COc1ccc(OC)c([C@H]2C=C(CC/C=C(\C)CCC=C(C)C)C(=O)O2)c1 | 13.2 µM | Dose-dependent effect | 12.1 µM |  |  |  | 
10 | CC(C)=CCC/C(C)=C/CCC1=C[C@H](c2ccccc2O)OC1=O | 6.76 µM | Dose-dependent effect | 2.27 µM |  |  |  | 
11 | CC(C)=CCC/C(C)=C/CCC1=C[C@H](c2ccc(C)cc2)OC1=O | 18.1 µM | Dose-dependent effect | 0.29 µM | 0.23 µM |  |  | 
12 | CC(C)=CCC/C(C)=C/CCC1=C[C@H](c2cc(F)ccc2F)OC1=O | 25.1 µM | Dose-dependent effect | 1.59 µM |  |  |  | 
13 | CC(C)=CCC/C(C)=C/CCC1=C[C@H](c2ccc(C(C)C)cc2)OC1=O | 112 µM | Dose-dependent effect | 32.8 µM | 28.7 µM |  |  | 
14 | CC(C)=CCC/C(C)=C/CCC1=C[C@H](c2cc(O)ccc2O)OC1=O |  |  | 0.38 µM |  |  |  | 
15 | CC(C)=CCC/C(C)=C/CCC1=C[C@H](c2cc(F)c(F)c(F)c2)OC1=O | 38.2 µM | Dose-dependent effect | 2.04 µM |  |  |  | 
16 | COc1ccc([C@H]2C=C(CC/C=C(\C)CCC=C(C)C)C(=O)O2)cc1 | 6.21 µM | Dose-dependent effect | 21.7 µM |  |  |  | 
